Data taken from publication PMC9271465 (ESMO Open, 2022).

Assay: phase I dose-escalation: plasma pharmacokinetics
Assay type: in vivo, patients
Settings: for Cmax,ss / t1/2 / AUC0-24 h / Cmax: mean (%CV); for Tmax,ss / Tmax: median (range)
In short: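 Oral tablet, fasted, qd or b.i.d. (25–300 mg). Plasma sampled in cycle 0 after a single dose at pre-dose and 0.5–144 h. Under continuous dosing, sampled pre-dose on cycle 1 days 8 and 15, and on day 21 pre-dose to 24 h (b.i.d. to 12 h). Plasma stored at −80 °C. Noncompartmental analysis; arithmetic mean (%CV), Tmax median (range).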

[1] = multiple doses 21 days, 25 mg qd, n = 1
[2] = multiple doses 21 days, 50 mg qd, n = 3
[3] = multiple doses 21 days, 100 mg b.i.d., n = 3
[4] = multiple doses 21 days, 100 mg qd, n = 3
[5] = multiple doses 21 days, 200 mg qd, n = 3
[6] = multiple doses 21 days, 300 mg qd, n = 1
[7] = steady state after 21 days of multiple doses

C=CC(=O)Nc1cc(Nc2ncc(Cl)c(Nc3ccccc3C(=O)C(=O)N(C)C)n2)c(OC)cc1N1CCN(C)CC1 [BPI-15086]
dose dependence of Cmax and AUC0-t (25 to 300 mg, single dose and multiple doses): increased in a dose-dependent manner | Cmax,ss [1]: 24.6 (NA) ng/ml | Tmax,ss [1]: 2.88 (2.88-2.88) h | Cmax,ss [2]: 48.5 (64.3) ng/ml | Tmax,ss [2]: 2.08 (2.02-4.00) h | t1/2 (multiple doses 21 days, 50 mg qd): 8.94 (NA) h | Cmax,ss [3]: 240 (37.9) ng/ml | Tmax,ss [3]: 2.98 (2.03-3.00) h | t1/2 (multiple doses 21 days, 100 mg b.i.d.): 4.78 (NA) h | Cmax,ss [4]: 84.6 (65.6) ng/ml | Tmax,ss [4]: 3.00 (2.00-3.95) h | Cmax,ss [5]: 209 (71.1) ng/ml | Tmax,ss [5]: 2.02 (1.98-3.00) h | t1/2 (multiple doses 21 days, 200 mg qd): 9.09 (1.51) h | Cmax,ss [6]: 924 (NA) ng/ml | Tmax,ss [6]: 2.02 (2.02-2.02) h | t1/2 (multiple doses 21 days, 300 mg qd): 9.84 (NA) h | AUC0-24 h (single dose, 25 mg qd, n = 1): 285 (NA) h × ng/ml | Cmax (single dose, 25 mg qd, n = 1): 31.6 (NA) ng/ml | t1/2 (single dose, 25 mg qd, n = 1): 12.2 (NA) h | Tmax (single dose, 25 mg qd, n = 1): 1.97 (1.97-1.97) h | AUC0-24 h (single dose, 50 mg qd, n = 3): 324 (47.7) h × ng/ml | Cmax (single dose, 50 mg qd, n = 3): 31.3 (40.1) ng/ml | t1/2 (single dose, 50 mg qd, n = 3): 13.4 (35.2) h | Tmax (single dose, 50 mg qd, n = 3): 2.93 (2.02-4.05) h | AUC0-24 h (single dose, 100 mg qd, n = 3): 580 (37.3) h × ng/ml | Cmax (single dose, 100 mg qd, n = 3): 46.1 (34.7) ng/ml | t1/2 (single dose, 100 mg qd, n = 3): 11.3 (23.3) h | Tmax (single dose, 100 mg qd, n = 3): 3.00 (2.03-4.00) h | AUC0-24 h (single dose, 200 mg qd, n = 7): 2630 (91.2) h × ng/ml | Cmax (single dose, 200 mg qd, n = 7): 273 (97.8) ng/ml | t1/2 (single dose, 200 mg qd, n = 7): 9.91 (15.5) h | Tmax (single dose, 200 mg qd, n = 7): 4.02 (2.02-5.13) h | AUC0-24 h (single dose, 300 mg qd, n = 3): 3860 (41.3) h × ng/ml | Cmax (single dose, 300 mg qd, n = 3): 354 (29.5) ng/ml | t1/2 (single dose, 300 mg qd, n = 3): 14.1 (58.6) h | Tmax (single dose, 300 mg qd, n = 3): 4.00 (3.98-5.00) h | mean apparent terminal elimination half-life (t1/2), range across doses (single dose, 25-300 mg): 9.91 to 14.1 h | Median Tmax, range across doses (single dose, lowest to highest doses 25-300 mg): 1.97 to 4.02 h | mean Vz/F, range across doses (steady state): 556 to 3830 L | mean apparent oral clearance (CLss/F), range across doses (steady state): 49.3 to 166 L/h | mean t1/2, range across doses (steady state): 4.78 to 9.84 h | Cmax,ss, range across doses [7]: 24.6 to 924 ng/mL | Tmax,ss, range across doses [7]: 2.02 to 3.00 h
